Values after ≈ are worked out from the molar mass of the structure shown. Active and inactive are the calls of the source. No cut-off for these calls is given here.
Legend:
[1] = test system: Trypanosoma cruzi; test: Effect on endogenous Ergosta-7-24(24')-dien-3beta-ol level in Trypanosoma cruzi epimastigotes at 20 uM; format: functional
How it was run: (§1)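 EP stock epimastigotes grown 120 h in LIT medium with 10% newborn calf serum at 28 °C, with or without compound at the stated concentration. Total lipids were extracted, and free sterols were separated from polar lipids by silicic acid column chromatography. Sterols were quantified by capillary gas-liquid chromatography and mass spectrometry and reported as mass percent of free sterols.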

[2] = test system: Trypanosoma cruzi; test: Effect on endogenous 24-ethyl-5,7,22-cholesta-trien-3beta-ol level in Trypanosoma cruzi epimastigotes at 20 uM; format: functional; how it was run: as §1
[3] = test system: Trypanosoma cruzi; test: Effect on exogenous cholesterol level in Trypanosoma cruzi epimastigotes at 20 uM; format: functional; how it was run: as §1
[4] = test system: Trypanosoma cruzi; test: Effect on endogenous 24-methyl-5,7,22-cholesta-trien-3beta-ol level in Trypanosoma cruzi epimastigotes at 20 uM; format: functional; how it was run: as §1
[5] = test system: Trypanosoma cruzi; test: Growth inhibition of Trypanosoma cruzi epimastigotes; format: functional, organism-based
How it was run: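 EP epimastigotes grown in LIT medium with 10% newborn calf serum at 28 °C, 120 rpm. Compound added from 100-fold stocks at 1-2 × 10^7 cells ml-1. Densities counted by particle counter and hemocytometer. Percent growth factor based on 96 h growth relative to untreated cells; IC50 from non-linear fit; MIC also reported. Triplicates.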

[6] = test system: Trypanosoma cruzi; test: Reduction in proliferation of Trypanosoma cruzi epimastigotes at 15 uM; format: functional, organism-based
How it was run: (§2)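 Epimastigotes cultured in LIT medium at 28 °C with agitation, with or without 15 µM compound. Cell proliferation, medium glucose and ammonium (enzymatic assays) and medium pH were followed over time. Triplicates.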

[7] = test system: Trypanosoma cruzi; test: Effect on glucose consumption in digitonin permeablized Trypanosoma cruzi; format: functional, organism-based
How it was run: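 Resuspended with PEP 6 mM, ADP 6 mM, NaHCO3 7 mM and L-malate 1 mM. Preincubated 60 min at 28 °C with varying compound concentrations before 3 mM D-glucose was added. Medium glucose was assayed enzymatically every 15 min; IC50 determined.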

[8] = molecular target: T1, Hexokinase (Trypanosoma cruzi, UniProt Q8ST54); test: Inhibition of glycosomal Trypanosoma cruzi hexokinase in presence of D-glucose, 1 mM ATP and 3 mM MgCl2
T1 sequence (Q8ST54 whole entry): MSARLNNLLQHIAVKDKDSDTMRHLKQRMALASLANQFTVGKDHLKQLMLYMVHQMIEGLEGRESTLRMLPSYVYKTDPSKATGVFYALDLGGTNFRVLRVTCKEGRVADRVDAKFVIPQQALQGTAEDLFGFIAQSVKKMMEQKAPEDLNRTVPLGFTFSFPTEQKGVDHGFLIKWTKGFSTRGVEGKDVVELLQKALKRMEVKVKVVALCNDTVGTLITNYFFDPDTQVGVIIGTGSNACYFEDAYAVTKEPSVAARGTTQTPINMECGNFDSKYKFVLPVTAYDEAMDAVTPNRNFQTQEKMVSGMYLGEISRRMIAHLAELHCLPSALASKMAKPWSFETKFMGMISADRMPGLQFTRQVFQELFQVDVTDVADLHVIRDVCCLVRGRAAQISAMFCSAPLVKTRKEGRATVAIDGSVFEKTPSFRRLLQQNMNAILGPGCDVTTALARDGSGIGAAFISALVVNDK
How it was run: (§3)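 Purified intact glycosomes from exponential-phase epimastigotes (latency typically >95%) were permeabilized with digitonin 25 µg mg-1 protein for 1 min, pelleted and resuspended in buffer A (sucrose 225 mM, KCl 20 mM, KH2PO4 10 mM, EDTA 5 mM, Tris-HCl 20 mM, MgCl2 1 mM, pH 7.2). Hexokinase was assayed by coupled NADP+ reduction at 340 nm. Against ATP: 2 mM D-glucose, 3 mM MgCl2. Against glucose: 1 mM ATP, 3 mM MgCl2. Kii and Kis were fitted.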

[9] = molecular target: T1, Hexokinase; test: Inhibition of glycosomal Trypanosoma cruzi hexokinase in presence of ATP, 2 mM D-glucose and 3 mM MgCl2 by competitive inhibition assay; how it was run: as §3
[10] = molecular target: T1, Hexokinase; test: Inhibition of glycosomal Trypanosoma cruzi hexokinase in presence of D-glucose, 1 mM ATP and 3 mM MgCl2 by competitive inhibition assay; how it was run: as §3
[11] = test system: Trypanosoma cruzi; test: Inhibition of glucose consumption in Trypanosoma cruzi epimastigotes after 120 hrs; format: functional, organism-based; how it was run: as §2
[12] = molecular target: T1, Hexokinase; test: Inhibition of Trypanosoma cruzi hexokinase in presence of D-glucose, 1 mM ATP and 3 mM MgCl2 by competitive inhibition assay
How it was run: (§4)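 Homogeneous hexokinase purified from exponential-phase epimastigotes. Activity measured spectrophotometrically by coupling to glucose-6-phosphate dehydrogenase and following NADP+ reduction at 340 nm; rates taken from the initial linear slope. Against ATP: 2 mM D-glucose, 3 mM MgCl2. Against D-glucose: 1 mM ATP, 3 mM MgCl2. Substrate and inhibitor were varied, and Kii and Kis were obtained from fitting plus secondary plots.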

[13] = molecular target: T1, Hexokinase; test: Inhibition of Trypanosoma cruzi hexokinase in presence of ATP, 2 mM D-glucose and 3 mM MgCl2; how it was run: as §4
[14] = test system: Trypanosoma cruzi; test: Effect on endogenous Ergosta-5,7-24(24')-trien-3beta-ol level in Trypanosoma cruzi epimastigotes at 20 uM; format: functional; how it was run: as §1
[15] = test system: Trypanosoma cruzi; test: Effect on endogenous Ergosta-5,7-dien-3beta-ol level in Trypanosoma cruzi epimastigotes at 20 uM; format: functional; how it was run: as §1
[16] = test system: Trypanosoma cruzi; test: Effect on endogenous 24-ethyl-5,7-cholesta-dien-3beta-ol level in Trypanosoma cruzi epimastigotes at 20 uM; format: functional; how it was run: as §1
[17] = molecular target: T1, Hexokinase; test: Inhibition of Trypanosoma cruzi hexokinase in presence of ATP, 2 mM D-glucose and 3 mM MgCl2 by mixed inhibition assay
[18] = test system: Trypanosoma cruzi; test: Effect on exogenous cholesterol level in Trypanosoma cruzi epimastigotes at 50 uM; format: functional; how it was run: as §1
[19] = test system: Trypanosoma cruzi; test: Effect on endogenous 24-ethyl-5,7,22-cholesta-trien-3beta-ol level in Trypanosoma cruzi epimastigotes at 50 uM; format: functional; how it was run: as §1
[20] = test system: Trypanosoma cruzi; test: Effect on endogenous 24-ethyl-5,7-cholesta-dien-3beta-ol level in Trypanosoma cruzi epimastigotes at 50 uM; format: functional; how it was run: as §1
[21] = test system: Trypanosoma cruzi; test: Effect on exogenous cholesterol level in Trypanosoma cruzi epimastigotes at 100 uM; format: functional; how it was run: as §1
[22] = test system: Trypanosoma cruzi; test: Effect on endogenous 24-ethyl-5,7-cholesta-dien-3beta-ol level in Trypanosoma cruzi epimastigotes at 100 uM; format: functional; how it was run: as §1
[23] = molecular target: T1, Hexokinase; test: Inhibition of glycosomal Trypanosoma cruzi hexokinase in presence of ATP, 2 mM D-glucose and 3 mM MgCl2; how it was run: as §3
[24] = molecular target: T1, Hexokinase; test: Inhibition of Trypanosoma cruzi hexokinase in presence of D-glucose, 1 mM ATP and 3 mM MgCl2
How it was run: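 Hexokinase purified to homogeneity from exponential-phase T. cruzi epimastigotes. Activity was coupled to glucose-6-phosphate dehydrogenase and read as NADP+ reduction at 340 nm, with initial velocity taken from the slope, linear for at least 5 min. D-glucose was varied at fixed inhibitor levels with 1 mM ATP and 3 mM MgCl2. Kii and Kis came from fitting to a mixed-inhibition equation (intercept/slope secondary plots).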

[25] = test system: Trypanosoma cruzi; test: Inhibition of glucose consumption in Trypanosoma cruzi epimastigotes after 96 hrs; format: functional, organism-based; how it was run: as §2

| IC50 [5] [µM] | MIC [5] [µM] | IC50 [7] [µM] | Ki [8] [µM] | Ki [9] [µM] | Ki [10] [µM] | Ki [12] [µM] | Ki [13] [µM] | Ki [17] [µM] | Ki [23] [µM] | Compound | Activity [2] [%] | Activity [3] [%] | Activity [4] [%] | Activity [6] | Activity [14] [%] | Activity [15] [%] | Activity [16] [%] | other results |
| --- | --- | --- | --- | --- | --- | --- | --- | --- | --- | --- | --- | --- | --- | --- | --- | --- | --- | --- |
| 7 | 20 (≈ 6.92 µg/mL) | 1.2 | 10.6 | 2.6 | 2.9 | 0.4 | 1.2 | 0.6 |  | O=P(O)(O)C(Nc1cccc(Br)c1)P(=O)(O)O | 18.3 | 21.3 | 31 | Active | 6 | 18 | 3.4 | Activity [1]: 2%; Activity [11]: Active |
| 40.6 | 200 (≈ 56.6 µg/mL) | 10.3 | 43.9 | 11.4 | 3.4 | 3.3 | 4.3 | 2.8 | 10.5 | O=P(O)(O)C(O)(Cc1ccncc1)P(=O)(O)O |  |  |  |  |  |  |  | Activity [18]: 70.9%; Activity [19]: 14.6%; Activity [20]: 14.5%; Activity [21]: 93.3%; Activity [22]: 6.7%; Ki [24]: 6 µM |
| 6.4 | 20 (≈ 7.69 µg/mL) | 0.62 | 4.3 | 1.2 | 2.4 | 0.5 | 2.8 | 1.7 | 1.7 | CCn1c2ccccc2c2cc(NC(P(=O)(O)O)P(=O)(O)O)ccc21 | 19.3 | 18.8 | 23.4 | Active | 3.8 | 26.3 | 8.4 | Activity [25]: Active |

— ChEMBL document CHEMBL1147071, “Bisphosphonates as inhibitors of Trypanosoma cruzi hexokinase: kinetic and metabolic studies” (J Biol Chem, 2007)
